In ChEMBL document CHEMBL3525985, “Regiospecificity and stereospecificity of human UDP-glucuronosyltransferases in the glucuronidation of estriol, 16-epiestriol, 17-epiestriol, and 13-epiestradiol” (Drug Metab Dispos, 2013) one finds Km, Vmax and Drug metabolism data, which are given here for three molecules.

The Km is the concentration of substrate that gives half-maximal velocity. In general, Vmax refers to the top rate of the reaction or transport when substrate is in excess.

Assay type in all cases: ADME
One series concerns Liver microsome. The experiment in a line: Drug metabolism in human liver microsomes assessed as 17-epiestriol-17-glucuronide formation after 15 to 60 mins by Michaelis-Menten equation analysis in presence of UDPGA. The procedure, abridged: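 Pooled human liver microsomes (30 donors), 0.5 or 10 µg, with alamethicin at 5% of total protein. Incubated with 50 mM phosphate pH 7.4, 10 mM MgCl₂, 5 mM UDPGA and 10% DMSO for 15–60 min at 37°C. Each glucuronide regioisomer quantified by HPLC, in triplicate, with substrate consumption at or below 10%.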
For orientation: Liver microsomes are a subcellular fraction often used to study metabolism.

Series [1] can be described thus: Drug metabolism in human intestine microsomes assessed as 17-epiestriol-3-glucuronide formation after 15 to 60 mins by Michaelis-Menten equation analysis in presence of UDPGA. The procedure, abridged:
(§1)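 Pooled human intestine microsomes (6 donors), 0.5 or 10 µg, with alamethicin at 5% of total protein. Incubated with 50 mM phosphate pH 7.4, 10 mM MgCl₂, 5 mM UDPGA and 10% DMSO for 15–60 min at 37°C. Each glucuronide regioisomer quantified by HPLC, in triplicate, with substrate consumption at or below 10%.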

Series [2] concerns the target T1, UDP-glucuronosyltransferase 1A4 (Homo sapiens, UniProt P22310).
T1 sequence (P22310 whole entry): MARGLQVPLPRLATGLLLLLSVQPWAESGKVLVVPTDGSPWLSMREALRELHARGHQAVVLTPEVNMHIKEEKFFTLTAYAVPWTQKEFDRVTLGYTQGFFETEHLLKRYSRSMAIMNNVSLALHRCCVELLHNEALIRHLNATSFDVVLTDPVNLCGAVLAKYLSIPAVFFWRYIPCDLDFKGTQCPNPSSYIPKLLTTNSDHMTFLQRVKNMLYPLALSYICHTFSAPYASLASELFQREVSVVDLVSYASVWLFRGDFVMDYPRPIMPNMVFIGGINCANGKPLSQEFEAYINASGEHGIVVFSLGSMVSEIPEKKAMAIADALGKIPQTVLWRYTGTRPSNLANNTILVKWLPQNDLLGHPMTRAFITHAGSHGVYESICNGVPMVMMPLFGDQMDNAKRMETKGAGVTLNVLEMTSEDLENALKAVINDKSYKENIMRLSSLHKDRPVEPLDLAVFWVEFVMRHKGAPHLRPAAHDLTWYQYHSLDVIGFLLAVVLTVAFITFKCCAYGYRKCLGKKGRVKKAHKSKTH
The experiment in a line: Drug metabolism assessed as recombinant human C-terminal His-tagged UGT1A4-mediated 17-epiestriol-16-glucuronide formation at 200 uM after 15 to 60 mins by HPLC analysis in presence of UDPGA. The following applies: recombinant enzyme. The procedure, abridged:
(§2)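 Screening at a single substrate concentration of 200 μM, in triplicate. The reaction used 5 or 50 µg of UGT-enriched insect cell membranes in 50 mM phosphate pH 7.4 with 10 mM MgCl₂ and 5 mM UDPGA, 10% final DMSO. Incubation was 15–60 min at 37°C. Perchloric acid stopped the reaction and supernatants were analysed by HPLC. Controls lacked UDPGA. Rates were normalized to relative UGT expression level.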

Series [3] concerns the target T2, UDP-glucuronosyltransferase 1A3 (Homo sapiens, UniProt P35503).
T2 sequence (P35503 whole entry): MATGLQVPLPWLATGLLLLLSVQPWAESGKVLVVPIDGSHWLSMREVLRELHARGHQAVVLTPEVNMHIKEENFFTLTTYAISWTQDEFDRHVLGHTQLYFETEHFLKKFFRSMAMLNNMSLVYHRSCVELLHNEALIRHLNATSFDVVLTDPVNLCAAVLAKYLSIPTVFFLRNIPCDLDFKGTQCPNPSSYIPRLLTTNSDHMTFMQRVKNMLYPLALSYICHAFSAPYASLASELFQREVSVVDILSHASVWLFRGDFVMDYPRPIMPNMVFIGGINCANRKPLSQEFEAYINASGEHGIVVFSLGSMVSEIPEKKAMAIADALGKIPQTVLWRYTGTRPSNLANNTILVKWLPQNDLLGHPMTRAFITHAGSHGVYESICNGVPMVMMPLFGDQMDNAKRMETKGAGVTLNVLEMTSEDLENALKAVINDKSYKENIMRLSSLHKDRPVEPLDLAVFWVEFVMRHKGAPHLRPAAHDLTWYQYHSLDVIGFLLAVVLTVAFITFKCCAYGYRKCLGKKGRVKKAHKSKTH
Description: Drug metabolism assessed as recombinant human C-terminal His-tagged UGT1A3-mediated 16-epiestriol-16-glucuronide formation after 15 to 60 mins by Michaelis-Menten equation analysis in presence of UDPGA. To be noted: recombinant enzyme.

Series [4] can be described thus: Drug metabolism in human intestine microsomes assessed as 16-epiestriol-3-glucuronide formation after 15 to 60 mins by Michaelis-Menten equation analysis in presence of UDPGA. The procedure, abridged:
as §1

The target of series [5] is T3, UDP-glucuronosyltransferase 2A1 (Homo sapiens, UniProt P0DTE4).
T3 sequence (P0DTE4 whole entry): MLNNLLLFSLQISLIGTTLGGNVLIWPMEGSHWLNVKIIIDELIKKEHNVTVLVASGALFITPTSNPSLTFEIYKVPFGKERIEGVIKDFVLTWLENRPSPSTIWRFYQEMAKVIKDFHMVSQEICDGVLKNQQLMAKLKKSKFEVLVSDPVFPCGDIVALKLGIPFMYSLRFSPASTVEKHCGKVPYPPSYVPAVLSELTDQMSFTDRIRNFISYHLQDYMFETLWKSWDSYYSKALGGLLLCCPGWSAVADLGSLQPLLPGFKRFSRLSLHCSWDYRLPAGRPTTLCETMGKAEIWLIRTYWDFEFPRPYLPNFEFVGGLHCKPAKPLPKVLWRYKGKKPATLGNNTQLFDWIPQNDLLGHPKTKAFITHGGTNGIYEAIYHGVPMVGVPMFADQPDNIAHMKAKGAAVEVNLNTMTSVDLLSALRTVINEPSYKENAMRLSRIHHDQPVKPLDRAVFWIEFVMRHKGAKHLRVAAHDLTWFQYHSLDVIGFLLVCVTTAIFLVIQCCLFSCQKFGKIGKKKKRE
Description: Drug metabolism assessed as recombinant human C-terminal His-tagged UGT2A1-mediated estradiol-3-glucuronide/estradiol-17-glucuronide formation at 200 uM after 15 to 60 mins by HPLC analysis in presence of UDPGA. The following applies: recombinant enzyme. The procedure, abridged: as §2

As to `C[C@]12CC[C@@H]3c4ccc(O)cc4CC[C@H]3[C@@H]1C[C@@H](O)[C@H]2O`, in the series with Liver microsome, the Km amounted to 21 µM and the Vmax amounted to 5425 pmol/min/mg. In series [1], the Km is 251 µM and the Vmax was found to be 1239 pmol/min/mg. For the same molecule, the Drug metabolism result in series [2] was “metabolite_detected”.
In the case of `C[C@]12CC[C@@H]3c4ccc(O)cc4CC[C@H]3[C@@H]1C[C@H](O)[C@@H]2O` [EPIESTRIOL], the Drug metabolism in series [3] is 5 pmol/min/mg. Further, in series [4], the Km was found to be 50 µM and the Vmax turned out to be 4111 pmol/min/mg.
As for `C[C@]12CC[C@@H]3c4ccc(O)cc4CC[C@H]3[C@@H]1CC[C@@H]2O` [ESTRADIOL], in series [5], the Drug metabolism result is recorded as “metabolite_detected”.
